Screening results: PubChem BioAssay, The Scripps Research Institute Molecular Screening Center
Shown are actives, neighbours in structure and some others; about 3.3% of the full set was active somewhere.
5HT1a antag – human 5-HT1a receptor antagonists, primary screen, cell-based, CHO, Ga15 NFAT-bla reporter; 5-hydroxytryptamine receptor 1A (Homo sapiens), P08908; CHO 5-HT1a Ga15 NFAT-bla reporter, antagonist mode; inhibition, % at 10 µM; actives 0.68% (n = 62,000);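 active means inhibition above the mean of all tested compounds plus 3 SD, cut at about 43% in these data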;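 further: receptor stimulated by 5-CT agonist at 100 nM near EC80; beta-lactamase reporter measured by ratiometric fluorescence of a cleavable substrate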
Target sequence (P08908 whole entry, looked up): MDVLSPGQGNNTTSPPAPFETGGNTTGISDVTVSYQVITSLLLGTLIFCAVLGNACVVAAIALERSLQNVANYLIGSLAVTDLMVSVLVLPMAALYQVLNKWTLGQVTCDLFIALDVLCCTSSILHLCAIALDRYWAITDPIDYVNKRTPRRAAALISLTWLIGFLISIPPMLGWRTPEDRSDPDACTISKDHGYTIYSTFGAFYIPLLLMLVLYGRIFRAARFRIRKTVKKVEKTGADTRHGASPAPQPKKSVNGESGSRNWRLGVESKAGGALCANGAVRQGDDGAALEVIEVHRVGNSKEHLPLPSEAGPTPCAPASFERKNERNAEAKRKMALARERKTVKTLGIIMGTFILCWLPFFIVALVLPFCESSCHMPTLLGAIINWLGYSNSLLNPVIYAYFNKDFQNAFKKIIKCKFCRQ
HTR1E antagonist – 5-HT1E receptor antagonists, primary screen, cell-based, HTS | CHO 5-HT1E Ga15 NFAT-bla reporter, FRET, antagonist | inhibition, % at 6 µM | actives 0.99% (n = 65,000);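 active means inhibition above a set limit, the mean inhibition across every tested compound plus 3 SD, cut at about 29% in these data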;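 further: signal is the 460 over 535 nm emission ratio of beta-lactamase substrate; 0% = agonist plus DMSO wells and 100% = wells without agonist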
HEK293 NFkB inh – inhibitors of PMA/ionomycin-induced NF-kB reporter, primary screen, antigen receptor NF-kB inhibitor project, cell-based, HEK-293 luciferase reporter, luminescence; HEK-293 NF-kB luciferase reporter; inhibition, % at 3 µM; actives 0.21% (n = 62,000);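 active means inhibition above the mean of all tested compounds plus 3 SD, cut at about 40% in these data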;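 further: 0% = stimulated DMSO wells and 100% = 10 µM reference inhibitor 5653914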
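Reagent: PMA plus ionomycin mix as NF-kB-activating stimulus. Assay system: NF-kB luciferase reporter HEK-293 cells. Technique: luminescence from luciferase substrate reagent. Incubation: 1 h compound pre-incubation, 16 h PMA/ionomycin at 37 °C. Benchmarks: DMSO only as uninhibited control, 10 µM reference inhibitor as full inhibition. Repeats: tested once.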
5HT1E ag – 5-HT1E receptor agonists, primary screen, cell-based, HTS. actives 0.69% (n = 65,000). activation, % at 6 µM. CHO 5-HT1E Ga15 NFAT-bla reporter, FRET; 0% DMSO wells, 100% control agonist wells;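 active means activation above a set limit, the screen-wide mean activation plus 3 SD, cut at about 8.5% in these data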;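 further: 100% = positive control agonist at 1 µM giving full maximal response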
HTR1A agonist – human 5-HT1a receptor agonists, primary screen, cell-based, CHO, Ga15 NFAT-bla reporter; 5-hydroxytryptamine receptor 1A (Homo sapiens), P08908; CHO 5-HT1a Ga15 NFAT-bla reporter, FRET ratio; 0% basal, 100% maximal reference agonist; activation, % at 10 µM; actives 0.56% (n = 65,000); AID 567, 2006;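 active means activation above the screen-wide mean activation plus 3 SD, cut at about 19% in these data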;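 further: 0% = DMSO wells and 100% = 5-CT at EC100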
Jurkat viability – cytotoxicity toward Jurkat T cells, primary screen, cytotoxicity control, cell-based, Jurkat E6.1, 60K MLSMR library; Jurkat E6.1 viability, ATP luminescence, 48 h; inhibition, % at 4 µM; actives 1.2% (n = 56,000); AID 463, 2006;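 active means inhibition above the mean inhibition of all tested compounds plus 3 SD, cut at about 28% in these data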
* = called active by the depositor; · = no result given.

SMILES | 5HT1a antag | HTR1E antagonist | HEK293 NFkB inh | 5HT1E ag | HTR1A agonist | Jurkat viability
O=C(c1ccccc1)N1CCN(CC(O)COCC2CC=CCC2)CC1 (configuration not stated) | 11 | 7 | 14 | -1 | 0 | 0
O=C(COC(=O)c1ccccc1F)c1ccc(-n2nncc2-c2ccco2)cc1 | -9 | -3 | 24 | 5 | 2 | -2
O=C(CSc1ccc2nnc(-c3ccc(Cl)cc3)n2n1)N1CCN(c2ccccc2)CC1 | 0 | 2 | 11 | 0 | 0 | 7
Cc1cccc2cc(C#N)c(SCC(=O)N3CC(=O)Nc4ccccc43)nc12 | 40 | 45* | 30 | 0 | -2 | 99*
CC(=O)Oc1ccc(Oc2ccc(-c3noc(C)n3)cc2)cc1 | 17 | 3 | -7 | -1 | -4 | 34*
CCN1CCCC1CNC(=O)c1nn(-c2ccc(C)cc2)c(=O)c2c1c1ccccc1n2C (configuration not stated) | -11 | -7 | 10 | 37* | 0 | -1
COC(=O)c1cc(OC)c(OC)cc1NC(=O)c1oc2ccccc2c1C | 12 | 4 | 10 | -1 | -2 | 2
O=C(CCn1c(=O)oc2ccccc21)N1CCN(c2ccccc2Cl)CC1 | -3 | 0 | 21 | 0 | 0 | 69*
Cc1ccc(S(=O)(=O)NCCN=C(CN2CCCC2)NS(=O)(=O)c2ccc(C)cc2)cc1 | 2 | -4 | 17 | 0 | 0 | -5
COc1cc2c(cc1OC)C(COc1ccc(F)cc1)N(C(=O)c1ccco1)CC2 (configuration not stated) | 30 | 18 | 18 | 0 | 1 | ·
CC(NC(=O)C(NC(=O)C1CCCN1C(=O)OC(C)(C)C)C(C)C)C(N)=O (configuration not stated) | -2 | -12 | 18 | 0 | 2 | -2
COc1cccc(N2CCN(c3ncnc4c3cnn4-c3ccc(C)cc3C)CC2)c1 | 48* | 69* | 34 | 3 | 3 | 15
Cc1cccc(NC(=O)C2CCCN2S(=O)(=O)c2cccc3cccnc23)c1 (configuration not stated) | -1 | -1 | 0 | 1 | -2 | -2
O=C(Cn1nc(Cc2cccnc2)c2ccccc2c1=O)N1CCN(C(=O)c2ccco2)CC1 | -6 | 2 | 14 | 0 | -6 | 0
COc1ccc(Cl)cc1C(=O)CSc1nc(N)cc(N)n1 | -4 | -1 | -1 | 0 | 0 | -4
CN(C)S(=O)(=O)c1ccc(/C(O)=C2/C(=O)C(=O)N(CCN3CCCCC3)C2c2cccnc2)cc1 (configuration not stated) | 3 | 3 | 3 | 1 | -2 | 7
COc1ccc2[nH]c3c(N4CCN(Cc5ccc6c(c5)OCO6)CC4)ncnc3c2c1 | · | 29* | · | -1 | 2 | ·
O=C(NCc1cccs1)C1CCCN(c2nc3ccccc3o2)C1 (configuration not stated) | -3 | 9 | 3 | 1 | 0 | -1
Cc1nc2ccc(S(=O)(=O)Nc3ccccc3C)cc2s1 | 9 | 6 | 12 | -1 | -4 | 30*
Cc1cc(NC(=O)CN2CCN(c3ccccc3F)CC2)nc2c1c(=O)oc1ccccc12 | -7 | 1 | 4 | 0 | -3 | 1
Cc1ccc(C)c(NC(=O)c2ccc3c(c2)N(Cc2ccc(F)cc2)C(=O)CS3=O)c1 (configuration not stated) | 4 | 4 | 3 | 0 | 47* | 8
COc1ccccc1CNC(=O)C1CCCN1S(=O)(=O)c1cccc2cccnc12 (configuration not stated) | 13 | 8 | 3 | 0 | -2 | 0
O=C1CC(C(=O)Nc2ccccc2)C2(CCCC2)O1 (configuration not stated) | 1 | 1 | 14 | 14* | -1 | ·
Cc1sc2ncnc(SCc3ccco3)c2c1C | 10 | 3 | 5 | 0 | -2 | 6
CCOc1ccccc1-c1nnc(SCC(=O)NC2CC3CCC2C3)n1CC (configuration not stated) | 2 | -1 | 19 | 11* | -5 | 0
SMILES | 5HT1a antag | HTR1E antagonist | HEK293 NFkB inh | 5HT1E ag | HTR1A agonist | Jurkat viability
COc1ccc(-c2cc3nc4n(c(=O)c3s2)CCOC4)cc1 | · | -4 | · | 3 | -2 | ·
O=C(NC1CCCCC1)C(c1cccs1)N(Cc1cccs1)C(=O)c1ccco1 (configuration not stated) | 50* | 0 | 11 | -1 | 0 | -1
CCOC(=O)N1CCN(c2c(NCc3cccs3)c(=O)c2=O)CC1 | 2 | -1 | 10 | 1 | 2 | 37*
CCN(CCCc1ccccc1)CCCc1ccccc1 | · | 5 | · | 31* | 0 | ·
COc1cc(C(=O)OCC(=O)c2cc(C)n(C)c2C)cc(OC)c1OC | 14 | 5 | 22 | 0 | -3 | 42*
Cc1nc(NC(C)c2ccccc2)c2oc3ccccc3c2n1 (configuration not stated) | 2 | 15 | 5 | -1 | -2 | 30*
Cn1c(C(=O)N(Cc2ccccc2)Cc2cccs2)cc2sccc21 | 43* | 9 | 4 | 0 | 0 | 0
CCN(CC)c1nc2n(c(=O)n1)CCN2CC | -5 | -6 | 0 | 0 | 0 | -10
N#Cc1c(N)nc(SCc2ccccc2)c(C#N)c1-c1ccco1 | -16 | 18 | 20 | 1 | 3 | 1
Cn1c(=O)c2c3c(sc2n2c(SCC(N)=O)nnc12)CC(C(C)(C)C)CC3 (configuration not stated) | · | -39 | · | 1 | 3 | ·
CCN1CCN(C(=O)c2cc3nc(-c4ccccc4)cc(C(F)(F)F)n3n2)CC1 | 10 | 4 | 5 | 0 | -1 | -1
CCn1cc(C(=O)Nc2nncs2)c(=O)c2cc(F)c(N3CCN(C(=O)c4ccco4)CC3)cc21 | -4 | 0 | 20 | 0 | 1 | 6
O=C(O)c1cccc(COc2ccccc2Cl)c1 | -15 | -4 | 92* | 0 | 0 | ·
c1ccc2c(CC3=NCCN3)cccc2c1 | · | -19 | · | 9.2* | 4 | ·
CCOc1cccc(-c2nnc3n2N=C(c2cc(OC)ccc2OC)CS3)c1 | 31 | 61* | 30 | 0 | 1 | ·
COc1cccc(-c2nnc3n2N=C(c2cc(OC)ccc2OC)CS3)c1 | 12 | 44* | 17 | -1 | 1 | ·
CSc1ccccc1N=CC1=C(O)CC(C)(C)CC1=O | 74* | 72* | 7 | -2 | -4 | 8
